Measurements taken from paper PMC3163034 (Digestive diseases and sciences, 2011).
Where a name gives a salt, the structure may show the parent alone.

Experiments:
[1] = Plasma levels of orally administered AT1a antagonists in DSS-treated mice; assay type: in vivo; settings: 10 mg/kg; for Cmax at 2 h: mouse, plasma, po
How it was run: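 Mice given DSS for 7 days received test compound orally at 10 mg/kg and were killed 2 h later. Plasma was collected by cardiac puncture, diluted tenfold in mobile phase, and quantified by LC-MS/MS on a C18 column (150 × 2.0 mm, 0.2 ml/min). Data are mean ± SD, n = 5.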

[2] = rats; cited from earlier work
[3] = Colonic mucosa and mesenteric blood flow by laser Doppler perfusion imaging; assay type: in vivo, mice; settings: 7 days of DSS, transanal treatment, n = 6; for Colonic blood flow at the mucosal level: naive 1.91 ± 0.26, mean ± SD; for Mesenteric blood flow: naive 2.82 ± 0.23, mean ± SD
How it was run: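 After 7 days of DSS in drinking water, with daily transanal test compound (10 or 100 mg/kg/day) or water, and naive controls, mice (n = 6/group) were anesthetized just before harvest. Median laparotomy exposed the mesentery. A […] LDPI beam 12 cm above scanned the mesentery and 2 cm of distal colonic mucosa. Perfusion was normalized to total pixel area (mean ± SD).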

[4] = Blood pressure and heart rate by tail-cuff in DSS mice; assay type: in vivo; settings: transanal treatment, compared to naive group
How it was run: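 Mice received DSS in drinking water for 7 days plus daily transanal test compound (100 or 10 mg/kg/day) suspended in ddH2O, 0.25 ml total, via blunt needle. Naive controls received transanal water only. Heart rate and blood pressure were taken by automated noninvasive tail-cuff on DSS day 6, 1 h before (Pre) and 2 h after (Post) transanal dosing. Data are mean ± SD.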

[5] = Ussing-chamber permeability across excised mouse intestinal segments; assay type: in vitro ADME, mice; settings: for Peff, Colon (mean ± SD) / Peff, Small intestine (mean ± SD): 1 mg/ml mucosal side, pH 7.4, 37°C
How it was run: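 Freshly isolated jejunum and left-sided colon from naive and 7-day DSS-treated mice, mounted with 0.3 cm2 exposed area. Both sides held 5 ml Krebs buffer, pH 7.4, 37°C, gassed with 95% O2/5% CO2. Test compound added mucosally (final 1 mg/ml). Serosal samples taken every 20 min from 0 to 120 min, in triplicate, and measured by LC-MS/MS. Peff = (dC/dt)·V/(A·Co).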

[6] = Normal rat jejunum, Ussing chamber; cited from earlier work
[7] = 2 h after oral administration, DSS mice

Structure (SMILES) | plasma level compared to candesartan [1, 7] | plasma level compared to losartan [1, 7] | Cmax at 2 h [1] [ng/mL] | oral 50% effective dose (ED50, blood pressure lowering) [2] [mg/kg] | Colonic blood flow at the mucosal level [3] | Mesenteric blood flow [3] | Heart rate [4] | Peff, Colon (mean ± SD) ([5]; DSS-treated mice (7 days)) [×10⁻⁶ cm/s] | Peff, Small intestine (mean ± SD) ([5]; DSS-treated mice (7 days)) [×10⁻⁶ cm/s] | Peff, Colon (mean ± SD) ([5]; Normal (naive) mice) [×10⁻⁶ cm/s] | Peff, Small intestine (mean ± SD) ([5]; Normal (naive) mice) [×10⁻⁶ cm/s] | permeability coefficient compared to other AT1aR-antagonists ([5]; Ussing chamber, both naive- and DSS-treated specimens) | Peff, Small intestine [6] [×10⁻⁶ cm/s]
CCCCc1ncc(CO)n1Cc1ccc(-c2ccccc2-c2nn[nH]n2)cc1 [DCL, 2-butyl-1-[[2′-(2H-tetrazol-5-yl)[1,1′-biphenyl]-4-yl]methyl]-1H-imidazole-5-methanol] | over tenfold lower | threefold lower | 37.8 ± 26.4 | > 100 | failed to change | failed to change | not significantly different | 2.66 ± 0.96 | 1.52 ± 1.31 | 1.58 ± 1.24 | 1.37 ± 0.15 | threefold to sixfold lower | 
C[C@H](N[C@@H](CCc1ccccc1)C(=O)O)C(=O)N1CCC[C@H]1C(=O)O [Enalaprilat] |  |  |  |  |  |  |  |  |  |  |  |  | 6e+12
CCOc1nc2cccc(C(=O)O)c2n1Cc1ccc(-c2ccccc2-c2nnn[nH]2)cc1 [candesartan, 2-ethoxy-1-[[2′-(2H-tetrazol-5-yl)[1,1′-biphenyl]-4-yl]methyl]-1H-benzimidazole-7-carboxylic acid] |  |  | 569 ± 188 |  | 0.92 ± 0.20 | 1.56 ± 0.33 | did decline significantly | 5.94 ± 4.41 | 3.85 ± 2.03 | 4.13 ± 3.04 | 7.85 ± 5.91 |  | 
CCCCc1nc(Cl)c(CO)n1Cc1ccc(-c2ccccc2-c2nn[nH]n2)cc1 [losartan, 2-butyl-4-chloro-1-[[2′-(2H-tetrazol-5-yl)[1,1′-biphenyl]-4-yl]methyl]-1H-imidazole-5-methanol, mono-potassium salt] |  |  | 117 ± 87 | 0.59 | 0.88 ± 0.32 | 1.97 ± 0.58 | not significantly different | 5.77 ± 3.37 | 5.24 ± 1.4 | 6.4 ± 5.6 | 4.21 ± 1.67 |  | 
